Data set [1] in a line: Ionisation constant for the compound. The format is physicochemical. The gist of the method:
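pKa measured by UV–vis absorbance of the conjugate base in buffers from pH 6.8 to 10.8; DMSO stocks diluted to 0.4–0.5% DMSO. Fraction of A− plotted against pH to obtain pKa.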

Data set [2] concerns Escherichia coli. Briefly: Minimum inhibitory concentration against Escherichia coli was determined. The format is functional. The gist of the method:
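Broth microdilution against E. coli BL21(DE3) pLysS in cation-adjusted Mueller–Hinton broth. Stocks in 1 M KOH, diluted via 50 mM Na2CO3 pH 8.5; final 0.01–64 μg/mL.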

In data set [3] the target is Enoyl-[acyl-carrier-protein] reductase [NADH] FabI (Escherichia coli) (UniProt P0AEK4). Briefly: In vitro inhibitory activity against wild-type enoyl-[acyl-carrier-protein] reductase (FabI) of Escherichia coli expressed as K2.
Data set [4] has the same target. Briefly: In vitro inhibitory activity against wild-type enoyl-[acyl-carrier-protein] reductase (FabI) of Escherichia coli expressed as K1.

≈ marks a conversion by molar mass, not a printed value. Where “and” joins values, the source holds several entries; their conditions need not be identical. Equal entries are not always repeated. Bounds are passed on as bounds.

From ChEMBL document CHEMBL1148389 (J Med Chem, 2004) come the findings set out here.

Sequence of Enoyl-[acyl-carrier-protein] reductase [NADH] FabI (Escherichia coli) (P0AEK4 whole entry, looked up): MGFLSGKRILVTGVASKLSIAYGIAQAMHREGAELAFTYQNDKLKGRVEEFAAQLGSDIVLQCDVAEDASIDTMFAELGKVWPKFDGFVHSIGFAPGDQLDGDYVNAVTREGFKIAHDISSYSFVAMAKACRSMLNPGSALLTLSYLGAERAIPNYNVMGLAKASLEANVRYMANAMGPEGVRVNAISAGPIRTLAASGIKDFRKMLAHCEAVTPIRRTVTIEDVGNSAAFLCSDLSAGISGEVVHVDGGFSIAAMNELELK

For `Oc1cc(Cl)ccc1Oc1ccc(Cl)cc1Cl` [TRICLOSAN], the pKa (usually the negative logarithm of the acid dissociation constant) in data set [1] was determined as 8.4; in data set [1] (read-out: pKa) it was 7.8. In addition, in data set [2], inhibition of growth (MIC) required 0.3 µg/mL (≈ 1.04 µM).
`Oc1ccccc1Cc1ccccc1O`: in data set [3], the K2 was determined as 30 µM. Besides, the minimum inhibitory concentration (MIC) – broadly, the smallest concentration in the dilution series that meets the test's criterion for growth inhibition – in data set [2] was over 40 µg/mL. The same compound displayed a K1 in data set [4] of 53 µM.
As to `Oc1ccccc1Oc1ccccc1`, the pKa in data set [1] (read-out: pKa) was 9.12. In data set [3], this compound had a K2 of 0.4 µM. The MIC in data set [2] worked out at 3.7 µg/mL (≈ 19.9 µM). Besides, the K1 in data set [4] worked out at 0.5 µM.
For the compound `Oc1cc(Cl)ccc1Oc1ccccc1`, the pKa in data set [1] (read-out: pKa) is 8.13. For the same compound, the MIC in data set [2] stood at 0.07 µg/mL (≈ 0.317 µM). In data set [4], this compound registered a K1 of 1.1e-06 µM.
For the compound `Oc1cc(F)ccc1Oc1ccccc1`, the pKa in data set [1] (read-out: pKa) amounted to 8.12. Further, the K2 in data set [3] was 0.042 µM and 0.24 µM. For the same compound, the lowest concentration to inhibit growth in data set [2] (MIC) was 0.6 µg/mL (≈ 2.94 µM).
With `Cc1ccc(Oc2ccccc2)c(O)c1`, in data set [1] (read-out: pKa), the pKa is 9.15. For the same compound, in data set [3], the K2 was 0.0072 µM and 0.0097 µM. For the same compound, the lowest concentration to inhibit growth in data set [2] (MIC) was 1 µg/mL (≈ 4.99 µM).
